From ChEMBL document CHEMBL4382246, “Synthesis, biological evaluation, and molecular docking investigation of 3-amidoindoles as potent tubulin polymerization inhibitors” (Eur J Med Chem, 2019)

system: MDA-MB-468; assay: Cytotoxicity against human MDA-MB-468 cells after 72 hrs by MTT assay; format: functional, cell-based; settings: MDA-MB-468, 72 h
Outline: (§1)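 Lines kept in RPMI-1640 with 10% FBS. Cells were seeded at 2×10³ per well and allowed to attach for 24 h at 37 °C. Medium was then replaced with medium holding serial dilutions from 100 mM DMSO stocks, with 0.1% DMSO as negative control, for 72 h at 37 °C. […] IC50 was fitted from the concentration series as the mean ± SD of three independent experiments run in duplicate.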

SMILES	IC50
COc1ccc(/C=C\c2cc(OC)c(OC)c(OC)c2)cc1O [COMBRETASTATIN A4]	0.00155 µM
COc1ccc(C(=O)c2[nH]c3ccccc3c2NC(=O)c2cc(OC)c(OC)c(OC)c2)cc1	7.09 µM
COc1cc(C(=O)Nc2c(C(=O)c3ccc4ccccc4c3)[nH]c3cc(C)ccc23)cc(OC)c1OC	> 100 µM
COc1cc(C(=O)Nc2c(C(=O)c3ccc(C)cc3)[nH]c3cc(C)ccc23)cc(OC)c1OC	75.1 µM
COc1cc(C(=O)Nc2c(C(=O)c3ccc(Br)cc3)[nH]c3ccccc23)cc(OC)c1OC	7.87 µM
COc1ccc(C(=O)c2[nH]c3cc(Cl)ccc3c2NC(=O)c2cc(OC)c(OC)c(OC)c2)cc1O	23.2 µM
COc1cc(C(=O)Nc2c(C(=O)c3cccc(Br)c3)[nH]c3cc(Cl)ccc23)cc(OC)c1OC	20.8 µM

system: T47D; assay: Cytotoxicity against human T47D cells after 72 hrs by MTT assay; format: functional, cell-based; settings: not given; outline: as §1

SMILES	IC50
COc1ccc(/C=C\c2cc(OC)c(OC)c(OC)c2)cc1O [COMBRETASTATIN A4]	0.00189 µM
COc1ccc(C(=O)c2[nH]c3ccccc3c2NC(=O)c2cc(OC)c(OC)c(OC)c2)cc1	5.56 µM
COc1cc(C(=O)Nc2c(C(=O)c3ccc4ccccc4c3)[nH]c3cc(C)ccc23)cc(OC)c1OC	> 100 µM
COc1cc(C(=O)Nc2c(C(=O)c3ccc(C)cc3)[nH]c3cc(C)ccc23)cc(OC)c1OC	40.2 µM
COc1cc(C(=O)Nc2c(C(=O)c3ccc(Br)cc3)[nH]c3ccccc23)cc(OC)c1OC	9.55 µM
COc1ccc(C(=O)c2[nH]c3cc(Cl)ccc3c2NC(=O)c2cc(OC)c(OC)c(OC)c2)cc1O	9.28 µM
COc1cc(C(=O)Nc2c(C(=O)c3cccc(Br)c3)[nH]c3cc(Cl)ccc23)cc(OC)c1OC	14.1 µM

system: BT-549; assay: Cytotoxicity against human BT549 cells after 72 hrs by MTT assay; format: functional, cell-based; settings: BT-549, 72 h; outline: as §1

SMILES	IC50
COc1ccc(/C=C\c2cc(OC)c(OC)c(OC)c2)cc1O [COMBRETASTATIN A4]	0.00171 µM
COc1ccc(C(=O)c2[nH]c3ccccc3c2NC(=O)c2cc(OC)c(OC)c(OC)c2)cc1	10.4 µM
COc1cc(C(=O)Nc2c(C(=O)c3ccc4ccccc4c3)[nH]c3cc(C)ccc23)cc(OC)c1OC	39.8 µM
COc1cc(C(=O)Nc2c(C(=O)c3ccc(C)cc3)[nH]c3cc(C)ccc23)cc(OC)c1OC	69.8 µM
COc1cc(C(=O)Nc2c(C(=O)c3ccc(Br)cc3)[nH]c3ccccc23)cc(OC)c1OC	10.3 µM
COc1ccc(C(=O)c2[nH]c3cc(Cl)ccc3c2NC(=O)c2cc(OC)c(OC)c(OC)c2)cc1O	7.48 µM
COc1cc(C(=O)Nc2c(C(=O)c3cccc(Br)c3)[nH]c3cc(Cl)ccc23)cc(OC)c1OC	8.42 µM

system: BT-549; assay: Cell cycle arrest in human BT549 cells assessed as accumulation of cells at G0/G1 phase at 8 uM after 24 hrs by propidium iodide staining-based flow cytometric analysis (reference value: 65.28%); format: functional; settings: not given

SMILES	Activity
COc1ccc(/C=C\c2cc(OC)c(OC)c(OC)c2)cc1O [COMBRETASTATIN A4]	8.9%

system: BT-549; assay: Cell cycle arrest in human BT549 cells assessed as accumulation of cells at G2/M phase at 8 uM after 24 hrs by propidium iodide staining-based flow cytometric analysis (reference value: 8.88%); format: functional; settings: not given

SMILES	Activity
COc1ccc(/C=C\c2cc(OC)c(OC)c(OC)c2)cc1O [COMBRETASTATIN A4]	72.9%

molecular target: Tubulin (Sus scrofa) (UniProt P02554+P02550); assay: Inhibition of pig brain tubulin polymerization at 10 uM by spectrophotometric analysis relative to control; settings: not given
Sequence (P02550 whole entry, looked up): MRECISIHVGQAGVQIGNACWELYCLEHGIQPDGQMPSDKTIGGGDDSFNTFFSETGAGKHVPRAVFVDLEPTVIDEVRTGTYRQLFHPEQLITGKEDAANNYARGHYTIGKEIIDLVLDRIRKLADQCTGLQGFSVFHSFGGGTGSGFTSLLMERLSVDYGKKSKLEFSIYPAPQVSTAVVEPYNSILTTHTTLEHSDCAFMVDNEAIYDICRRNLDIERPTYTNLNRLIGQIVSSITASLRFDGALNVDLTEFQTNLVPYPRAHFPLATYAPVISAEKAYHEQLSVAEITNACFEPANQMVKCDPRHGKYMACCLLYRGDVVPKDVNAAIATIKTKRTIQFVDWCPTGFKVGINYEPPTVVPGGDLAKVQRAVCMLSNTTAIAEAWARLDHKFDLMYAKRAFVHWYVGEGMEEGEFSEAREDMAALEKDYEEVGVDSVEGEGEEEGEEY
Sequence (P02554 whole entry, looked up): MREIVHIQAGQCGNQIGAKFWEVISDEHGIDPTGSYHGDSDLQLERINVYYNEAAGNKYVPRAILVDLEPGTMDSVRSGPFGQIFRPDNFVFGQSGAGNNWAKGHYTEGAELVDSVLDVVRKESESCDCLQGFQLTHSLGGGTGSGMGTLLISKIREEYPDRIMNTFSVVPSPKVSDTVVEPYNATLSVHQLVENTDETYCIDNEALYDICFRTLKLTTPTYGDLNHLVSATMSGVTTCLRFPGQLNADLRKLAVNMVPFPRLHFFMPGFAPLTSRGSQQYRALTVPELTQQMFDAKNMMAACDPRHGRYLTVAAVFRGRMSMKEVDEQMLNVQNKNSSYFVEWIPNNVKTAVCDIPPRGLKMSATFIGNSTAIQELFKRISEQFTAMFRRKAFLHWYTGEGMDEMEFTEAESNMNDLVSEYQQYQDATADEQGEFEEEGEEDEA
Outline: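 Tubulin polymerization inhibition was measured with compounds at a final concentration of 10 µM.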

SMILES	inhibition
COc1ccc(C(=O)c2[nH]c3ccccc3c2NC(=O)c2cc(OC)c(OC)c(OC)c2)cc1	20%
COc1cc(C(=O)Nc2c(C(=O)c3ccc(Br)cc3)[nH]c3ccccc23)cc(OC)c1OC	37%
COc1ccc(C(=O)c2[nH]c3cc(Cl)ccc3c2NC(=O)c2cc(OC)c(OC)c(OC)c2)cc1O	30%
COc1cc(C(=O)Nc2c(C(=O)c3cccc(Br)c3)[nH]c3cc(Cl)ccc23)cc(OC)c1OC	25%

system: MCF7; assay: Cytotoxicity against human MCF7 cells after 72 hrs by MTT assay; format: functional, cell-based; settings: MCF7, 72 h; outline: as §1

SMILES	IC50
COc1ccc(/C=C\c2cc(OC)c(OC)c(OC)c2)cc1O [COMBRETASTATIN A4]	0.003 µM
COc1ccc(C(=O)c2[nH]c3ccccc3c2NC(=O)c2cc(OC)c(OC)c(OC)c2)cc1	10.7 µM
COc1cc(C(=O)Nc2c(C(=O)c3ccc4ccccc4c3)[nH]c3cc(C)ccc23)cc(OC)c1OC	> 100 µM
COc1cc(C(=O)Nc2c(C(=O)c3ccc(C)cc3)[nH]c3cc(C)ccc23)cc(OC)c1OC	69.5 µM
COc1cc(C(=O)Nc2c(C(=O)c3ccc(Br)cc3)[nH]c3ccccc23)cc(OC)c1OC	7.14 µM
COc1ccc(C(=O)c2[nH]c3cc(Cl)ccc3c2NC(=O)c2cc(OC)c(OC)c(OC)c2)cc1O	32.6 µM
COc1cc(C(=O)Nc2c(C(=O)c3cccc(Br)c3)[nH]c3cc(Cl)ccc23)cc(OC)c1OC	23 µM

system: BT-549; assay: Cell cycle arrest in human BT549 cells assessed as accumulation of cells at S phase at 8 uM after 24 hrs by propidium iodide staining-based flow cytometric analysis (reference value: 25.84%); format: functional; settings: not given

SMILES	Activity
COc1ccc(/C=C\c2cc(OC)c(OC)c(OC)c2)cc1O [COMBRETASTATIN A4]	18.2%

system: MDA-MB-231; assay: Cytotoxicity against human MDA-MB-231 cells after 72 hrs by MTT assay; format: functional, cell-based; settings: MDA-MB-231, 72 h; outline: as §1

SMILES	IC50
COc1ccc(/C=C\c2cc(OC)c(OC)c(OC)c2)cc1O [COMBRETASTATIN A4]	0.00317 µM
COc1ccc(C(=O)c2[nH]c3ccccc3c2NC(=O)c2cc(OC)c(OC)c(OC)c2)cc1	35 µM
COc1cc(C(=O)Nc2c(C(=O)c3ccc4ccccc4c3)[nH]c3cc(C)ccc23)cc(OC)c1OC	> 100 µM
COc1cc(C(=O)Nc2c(C(=O)c3ccc(C)cc3)[nH]c3cc(C)ccc23)cc(OC)c1OC	33.4 µM
COc1cc(C(=O)Nc2c(C(=O)c3ccc(Br)cc3)[nH]c3ccccc23)cc(OC)c1OC	6.47 µM
COc1ccc(C(=O)c2[nH]c3cc(Cl)ccc3c2NC(=O)c2cc(OC)c(OC)c(OC)c2)cc1O	22.2 µM
COc1cc(C(=O)Nc2c(C(=O)c3cccc(Br)c3)[nH]c3cc(Cl)ccc23)cc(OC)c1OC	26.8 µM

system: Hs-578T; assay: Cytotoxicity against human Hs578T cells after 72 hrs by MTT assay; format: functional, cell-based; settings: not given; outline: as §1

SMILES	IC50
COc1ccc(/C=C\c2cc(OC)c(OC)c(OC)c2)cc1O [COMBRETASTATIN A4]	0.00136 µM
COc1ccc(C(=O)c2[nH]c3ccccc3c2NC(=O)c2cc(OC)c(OC)c(OC)c2)cc1	> 100 µM
COc1cc(C(=O)Nc2c(C(=O)c3ccc4ccccc4c3)[nH]c3cc(C)ccc23)cc(OC)c1OC	53.3 µM
COc1cc(C(=O)Nc2c(C(=O)c3ccc(C)cc3)[nH]c3cc(C)ccc23)cc(OC)c1OC	43.7 µM
COc1cc(C(=O)Nc2c(C(=O)c3ccc(Br)cc3)[nH]c3ccccc23)cc(OC)c1OC	7.52 µM
COc1ccc(C(=O)c2[nH]c3cc(Cl)ccc3c2NC(=O)c2cc(OC)c(OC)c(OC)c2)cc1O	4.35 µM
COc1cc(C(=O)Nc2c(C(=O)c3cccc(Br)c3)[nH]c3cc(Cl)ccc23)cc(OC)c1OC	4.1 µM
